Measurements: ChEMBL document CHEMBL2440113, “Synthesis, radiofluorination, and in vivo evaluation of novel fluorinated and iodinated radiotracers for PET imaging and targeted radionuclide therapy of melanoma” (J Med Chem, 2013)

Assays:
[1] = test system: Stomach; experiment: Biodistribution in stomach of C57BL/6J mouse harboring mouse B16-Bl6 cells at 9 to 12 MBq, iv after 1 hr by PET analysis; type: ADME, organism-based; settings: in vivo
Method in brief: (§1)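 Ex vivo dissection in B16Bl6-bearing C57BL/6J mice (3x10⁵ cells s.c. right shoulder), done at day 10 or 14 after implantation. The ¹⁸F tracer was given i.v. at 9-12 MBq. Mice were killed by CO₂ at 1, 2 or 3 h. Tumor, organs and tissues were excised, weighed and gamma-counted, then decay-corrected and expressed as %ID/g. n=3-6 per group; mean ± SD.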

[2] = test system: Mus musculus; experiment: Biodistribution in small intestine of C57BL/6J mouse harboring mouse B16-Bl6 cells at 9 to 12 MBq, iv after 2 hrs by PET analysis; type: ADME, organism-based; settings: in vivo; method in brief: as §1
[3] = test system: Spleen; experiment: Biodistribution in spleen of C57BL/6J mouse harboring mouse B16-Bl6 cells at 9 to 12 MBq, iv after 3 hrs by PET analysis; type: ADME, organism-based; settings: in vivo; method in brief: as §1
[4] = test system: Kidney; experiment: Biodistribution in kidney of C57BL/6J mouse harboring mouse B16-Bl6 cells at 9 to 12 MBq, iv after 3 hrs by PET analysis; type: ADME, organism-based; settings: in vivo; method in brief: as §1
[5] = test system: Lung; experiment: Biodistribution in lung of C57BL/6J mouse harboring mouse B16-Bl6 cells at 9 to 12 MBq, iv after 1 hr by PET analysis; type: ADME, organism-based; settings: in vivo; method in brief: as §1
[6] = Ratio of drug level in tumor to blood in C57BL/6J mouse harboring mouse B16-Bl6 cells at 9 to 12 MBq, iv after 1 hr by PET analysis; type: ADME, organism-based
Method in brief: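 Ex vivo biodistribution. C57BL/6J mice bearing subcutaneous B16Bl6 tumours (3x10⁵ cells, shoulder), day 10 or 14, received [18F]tracer iv (9-12 MBq). They were killed by CO₂ at 1, 2 or 3 h. Tumours and organs were excised, weighed and gamma-counted. Results are decay-corrected % ID/g; ratios are tumour over tissue. n=3-6 per group; mean ± SD.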

[7] = test system: Blood; experiment: Biodistribution in blood of C57BL/6J mouse harboring mouse B16-Bl6 cells at 9 to 12 MBq, iv after 2 hrs by PET analysis; type: ADME, organism-based; settings: in vivo; method in brief: as §1
[8] = Octanol-water partition coefficient, log D of the compound at pH 7.4; type: physicochemical
Method in brief: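 About 74 kBq radiotracer was shaken in PBS pH 7.4 / octanol (1:1 mL), vortexed 1 min three times at room temperature, then centrifuged (3,000 rpm, 5 min). Both phases were gamma-counted. Three independent experiments in duplicate.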

[9] = test system: Pancreas; experiment: Biodistribution in pancreas of C57BL/6J mouse harboring mouse B16-Bl6 cells at 9 to 12 MBq, iv after 1 hr by PET analysis; type: ADME, organism-based; settings: in vivo; method in brief: as §1
[10] = test system: Muscle tissue; experiment: Biodistribution in muscle of C57BL/6J mouse harboring mouse B16-Bl6 cells at 9 to 12 MBq, iv after 1 hr by PET analysis; type: ADME, organism-based; settings: in vivo; method in brief: as §1
[11] = test system: Liver; experiment: Stability of the compound in liver of C57BL/6J mouse harboring mouse B16-Bl6 cells assessed as unchanged drug level at 18 MBq, iv after 2 hrs; type: ADME, organism-based; settings: in vivo
Method in brief: (§2)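 Metabolite analysis in six B16Bl6 tumour-bearing mice given 18 MBq iv, killed at 30 min, 1 h or 2 h. Plasma (centrifuged) and bladder urine were injected directly. Pooled tumours, eyes and livers were homogenized in MeOH/NH₄OH 99.8:0.2, centrifuged, filtered and concentrated. Samples ran on radio-HPLC (C18, MeOH/H₂O/NH₄OH gradient) in duplicate; result is % unchanged tracer of total radioactivity.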

[12] = Stability of the compound in liver of C57BL/6J mouse harboring mouse B16-Bl6 cells assessed as unchanged drug level at 18 MBq, iv after 1 hr; type: ADME, organism-based; settings: read-out: Stability; method in brief: as §2
[13] = Stability of the compound in eyes of C57BL/6J mouse harboring mouse B16-Bl6 cells assessed as unchanged drug level at 18 MBq, iv after 2 hrs; type: ADME, organism-based, Eye; settings: read-out: Stability; method in brief: as §2
[14] = Stability of the compound in tumor of C57BL/6J mouse harboring mouse B16-Bl6 cells assessed as unchanged drug level at 18 MBq, iv after 2 hrs; type: ADME, organism-based, Neoplasm; settings: read-out: Stability; method in brief: as §2
[15] = Stability of the compound in urine of C57BL/6J mouse harboring mouse B16-Bl6 cells assessed as unchanged drug level at 18 MBq, iv after 1 hr; type: ADME, organism-based; settings: read-out: Stability; method in brief: as §2
[16] = test system: Blood; experiment: Stability of the compound in blood of C57BL/6J mouse harboring mouse B16-Bl6 cells assessed as unchanged drug level at 18 MBq, iv after 2 hrs; type: ADME, organism-based; settings: in vivo; method in brief: as §2
[17] = Stability of the compound in tumor of C57BL/6J mouse harboring mouse B16-Bl6 cells assessed as unchanged drug level at 18 MBq, iv after 30 mins; type: ADME, organism-based, Neoplasm; settings: read-out: Stability
[18] = Stability of the compound in urine of C57BL/6J mouse harboring mouse B16-Bl6 cells assessed as unchanged drug level at 18 MBq, iv after 2 hrs; type: ADME, organism-based; settings: in vivo; method in brief: as §2
[19] = Stability of the compound in eyes of C57BL/6J mouse harboring mouse B16-Bl6 cells assessed as unchanged drug level at 18 MBq, iv after 1 hr; type: ADME, organism-based, Eye; settings: read-out: Stability; method in brief: as §2

Drug uptake [1] | Drug uptake [2] | Drug uptake [3] | Drug uptake [4] | Drug uptake [5] | Kp at 1 h [6] | Drug uptake [7] | logD [8] | Drug uptake [9] | Drug uptake [10] | Stability [11] | remaining at 1 h [12] | remaining at 2 h [13] | remaining at 2 h [14] | remaining at 1 h [15] | Stability [16] | remaining at 0.5 h [17] | Stability [18] | remaining at 1 h [19] | Compound
5.87 % ID/g | 19.51 % ID/g | 2.35 % ID/g | 2.6 % ID/g | 1.75 % ID/g | 8.29 | 1.37 % ID/g | 0.95 | 2.63 % ID/g | 1.07 % ID/g | – | – | – | – | – | – | – | – | – | CCN(CCNC(=O)c1cnc2cc(I)ccc2n1)CCOCCOCCOCCOCCOCCOCCOCC[18F]
4.41 % ID/g | 4.28 % ID/g | 1.87 % ID/g | 2.19 % ID/g | 1.86 % ID/g | 10.2 | 1.12 % ID/g | 1.52 | 2.09 % ID/g | 1.17 % ID/g | Unstable | 8% | > 99% | > 99% | 0.1% | Unstable | > 99% | Unstable | > 99% | CCN(CCNC(=O)c1cnc2cc(I)ccc2n1)CCOCCOCCOCC[18F]
